Assay [1] concerns A549. Kind of assay: Cytotoxicity against human A549 cells at 50 ug/ml by MTT assay. The format is functional. Put shortly:
(§1)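 A549 cells (NCIS Pune) grown in DMEM with 10% FBS, 2 mM L-glutamine, penicillin/streptomycin, pH 7.2. 5 × 10^5 cells were seeded with compound at 100, 50 or 25 per mL and kept at 37 °C, 5% CO2. MTT (1 mg/mL, 4 h) was added, formazan dissolved in DMSO and read at 540 nm. IC50 is the mean of three replicate experiments; Duncan test at P = 0.05.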

In assay [2] the test system is A549. Kind of assay: Cytotoxicity against human A549 cells at 25 ug/ml by MTT assay. The format is functional. Put shortly: as §1
A general note: Tetrazolium assays rely on reduction of a dye to a coloured formazan, in cell work by metabolically active cells.

Assay [3] relates to A549. Kind of assay: Induction of apoptosis in human A549 cells at 25 ug/ml after 24 hrs by propidium iodide/FITC staining-based confocal laser scanning microscopy. The format is functional, cell-based. Put shortly:
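Cells were exposed to compound or untreated for 24 h, washed twice in 0.01 M PBS and suspended in binding buffer. They were stained with FITC and PI for 30 min at 4 °C in the dark, pelleted and smeared. Fluorescence was viewed at once by confocal laser scanning microscopy at 400× magnification.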

For assay [4], the system named is A549. Briefly: Cytotoxicity against human A549 cells assessed as growth inhibition at 25 ug/ml after 24 hrs by agarose gel electrophoresis. It counts as functional, cell-based. Put shortly:
(§2)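 A549 cells were exposed to compound for 24 h. 1 × 10^6 cells were pelleted, PBS-washed and lysed at 4 °C for 15 min in 10 mM Tris-HCl pH 7.4 with 10 mM EDTA and 0.5% Triton X-100. Supernatant was treated with proteinase K (60 °C, 60 min) then RNase A (37 °C, 60 min). DNA was isopropanol/NaCl precipitated overnight and run on a 2% agarose gel.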

The subject of assay [5] is A549. Kind of assay: Cytotoxicity against human A549 cells by MTT assay. The format is functional, cell-based. The essentials: as §1
For assay [6], the system named is A549. Kind of assay: Induction of apoptosis in human A549 cells assessed as DNA fragmentation at 25 ug/ml after 24 hrs by agarose gel electrophoresis. It counts as functional, cell-based. The essentials: as §2
The test system of assay [7] is A549. Briefly: Cytotoxicity against human A549 cells at 100 ug/ml by MTT assay. The format is functional. The essentials: as §1

Structures are written as SMILES. Calls of active or inactive are those of the source. No cut-off for these calls is given here.

Take `CN1C(=O)[C@@]2(c3ccccc31)N1CSCC1[C@H](c1ncc[nH]1)[C@@]2(C#N)C(=O)c1c[nH]c2ccccc12` (some centres not stated): in assay [1], the inhibition at 50 µg/mL stood at 75.1%. In assay [2], this molecule returned an inhibition at 25 µg/mL of 64.8%. Besides, the result in assay [3] and in assay [6] was Active. The “growth inhibition (GI)” value in assay [4] is “Active”. Besides, the Activity result in assay [5] is “Dose-dependent effect”. Moreover, the inhibition at 100 µg/mL in assay [7] was 87.8%.

Usually inhibition stands for the drop in the measured response relative to a control, in per cent. Low values mean a weak effect, high ones a strong effect.

The record behind these values is ChEMBL document CHEMBL3112538, “Novel spirooxindole-pyrrolidine compounds: synthesis, anticancer and molecular docking studies” (2014).
